ChEMBL document CHEMBL1641399, “Phytochemical investigations of Stemona curtisii and synthetic studies on stemocurtisine alkaloids” (2010)
Values after ≈ are worked out from the molar mass of the structure shown.

What was measured:
[1] = biological target: Acetylcholinesterase (Homo sapiens) (UniProt P22303)
Staphylococcus aureus [2] = experiment: Antimicrobial activity against methicillin-resistant Staphylococcus aureus; type: functional
Outline: (§1)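 Antibacterial MIC determination in µg/mL against a bacterial panel that includes Streptococcus pyogenes, with gentamicin as positive control; otherwise run by a literature procedure.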

Cryptococcus neoformans = experiment: Antimicrobial activity against Cryptococcus neoformans; type: functional
Outline: (§2)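 Antifungal test read as MIC (µg/mL), following a previously published procedure, with amphotericin B run as positive control.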

Staphylococcus aureus [3] = experiment: Antimicrobial activity against Staphylococcus aureus; type: functional
Outline: as §1

Streptococcus pyogenes = experiment: Antimicrobial activity against Streptococcus pyogenes; type: functional
Outline: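 Antibacterial test read as MIC (µg/mL), following a previously published procedure, with gentamicin run as positive control.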

Klebsiella pneumoniae = experiment: Antimicrobial activity against Klebsiella pneumoniae; type: functional
Candida albicans = experiment: Antimicrobial activity against Candida albicans; type: functional
Outline: as §2

Escherichia coli = experiment: Antimicrobial activity against Escherichia coli; type: functional

Acetylcholinesterase (Homo sapiens), sequence (P22303 whole entry): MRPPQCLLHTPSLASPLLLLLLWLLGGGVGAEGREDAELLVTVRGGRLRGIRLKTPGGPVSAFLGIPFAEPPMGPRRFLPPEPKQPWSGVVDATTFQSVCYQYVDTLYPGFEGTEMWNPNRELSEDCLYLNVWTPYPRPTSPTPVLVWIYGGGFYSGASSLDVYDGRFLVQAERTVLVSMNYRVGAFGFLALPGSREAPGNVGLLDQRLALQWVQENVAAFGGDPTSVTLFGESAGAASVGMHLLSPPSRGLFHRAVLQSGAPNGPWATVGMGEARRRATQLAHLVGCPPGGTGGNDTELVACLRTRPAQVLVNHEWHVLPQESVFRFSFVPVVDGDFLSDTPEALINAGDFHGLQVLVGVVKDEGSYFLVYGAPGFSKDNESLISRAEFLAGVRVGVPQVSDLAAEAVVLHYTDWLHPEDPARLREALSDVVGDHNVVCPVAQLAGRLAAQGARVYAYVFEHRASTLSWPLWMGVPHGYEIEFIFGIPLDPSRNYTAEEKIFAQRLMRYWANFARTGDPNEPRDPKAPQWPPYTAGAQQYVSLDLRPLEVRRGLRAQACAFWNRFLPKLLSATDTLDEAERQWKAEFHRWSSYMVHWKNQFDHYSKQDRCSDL

Compound	MIC [1] [ng]	MIC (Staphylococcus aureus [2]) [µg/mL]	MIC (Cryptococcus neoformans) [µg/mL]	MIC (Staphylococcus aureus [3]) [µg/mL]	MIC (Streptococcus pyogenes) [µg/mL]	MIC (Klebsiella pneumoniae) [µg/mL]	MIC (Candida albicans) [µg/mL]	MIC (Escherichia coli) [µg/mL]
CC/C=C/C12C3CC4C5[C@@H](C)/C(=C6/OC(=O)C(C)=C6OC)O[C@]5(O3)C1CCN42 (some centres undefined)	5							
CC[C@H](O)[C@@H]1CC[C@@H]2O[C@@]34CCC[N+]1([O-])[C@@H]2[C@H]3[C@H](C)/C(=C1/OC(=O)C(C)=C1OC)O4 (some centres undefined)	100							
C[C@@H]1[C@H](O)[C@@H](C)/C=C/C=C/C=C/C=C/C=C/C=C/C=C/[C@H](O[C@@H]2O[C@H](C)[C@@H](O)[C@H](N)[C@@H]2O)C[C@@H]2O[C@](O)(C[C@@H](O)C[C@@H](O)[C@H](O)CC[C@@H](O)C[C@@H](O)CC(=O)O[C@H]1C)C[C@H](O)[C@H]2C(=O)O [AMPHOTERICIN B]		250 (≈ 271 µM)	250 (≈ 271 µM)	250 (≈ 271 µM)	250 (≈ 271 µM)	250 (≈ 271 µM)	250 (≈ 271 µM)	250 (≈ 271 µM)
COc1cc(-c2cc3c(O)cccc3o2)c(C)c(O)c1C [STEMOFURAN E]		250 (≈ 879 µM)	250 (≈ 879 µM)	250 (≈ 879 µM)	250 (≈ 879 µM)	250 (≈ 879 µM)	250 (≈ 879 µM)	250 (≈ 879 µM)
COc1c(C)c(O)c(C)c(-c2cc3c(O)cccc3o2)c1C [STEMOFURAN F]		250 (≈ 838 µM)	250 (≈ 838 µM)	250 (≈ 838 µM)	250 (≈ 838 µM)	250 (≈ 838 µM)	250 (≈ 838 µM)	250 (≈ 838 µM)
COc1cc(-c2cc3c(O)cccc3o2)c(C)c(OC)c1C [STEMOFURAN J]		250 (≈ 838 µM)	250 (≈ 838 µM)	250 (≈ 838 µM)	250 (≈ 838 µM)	250 (≈ 838 µM)	250 (≈ 838 µM)	250 (≈ 838 µM)
COc1c(C)c(O)c(C)c(-c2cc3ccccc3o2)c1C [STEMOFURAN K]		250 (≈ 885 µM)	250 (≈ 885 µM)	250 (≈ 885 µM)	250 (≈ 885 µM)	250 (≈ 885 µM)	250 (≈ 885 µM)	250 (≈ 885 µM)
GENTAMICIN		250	250	250	250	250	250	250
